pIC50: −log10 of the molar value.
test: Antiglycation activity of compound assessed as inhibition of BSA-derived advance glycated end product formation after 7 days by spectrofluorimeter; assay type: physicochemical; conditions: not given; call rule not given here
Procedure, shortened: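 BSA (10 mg/mL) mixed with anhydrous glucose (50 mg/mL) and test sample in equal parts, in sodium phosphate buffer pH 7.4 (67 mM Na2HPO4, 3 mM sodium azide), incubated 37 °C for 7 days. Protein precipitated with TCA and centrifuged, pellet washed with 10% TCA, then redissolved in PBS. AGE fluorescence read at excitation 370 nm, emission 440 nm. % inhibition computed against glycated control (BSA + glucose + buffer).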

Row | IC50 | SMILES
1 | Not Active | Cc1ccc(C)c(NC(=O)Nc2cccc(Cl)c2)c1
2 | Not Active | Cc1cccc(C)c1NC(=O)Nc1ccccc1
3 | Not Active | Cc1ccc(C)c(NC(=O)Nc2ccccc2)c1
4 | Not Active | Cc1cccc(C)c1NC(=O)Nc1cccc(Cl)c1
5 | Not Active | Cc1cc(C)cc(NC(=O)Nc2ccccc2)c1
6 | Not Active | Cc1cccc(NC(=O)Nc2ccccc2)c1C
7 | Not Active | Cc1ccc(NC(=O)Nc2cccc(Cl)c2)cc1C
8 | Not Active | Cc1ccc(NC(=O)Nc2ccccc2)c(C)c1
9 | Not Active | Cc1ccc(NC(=O)Nc2cccc(Cl)c2)c(C)c1
10 | Not Active | Cc1cccc(NC(=O)Nc2cccc(Cl)c2)c1C

same assay, conditions: read-out: IC50

Row | SMILES | pIC50
11 | O=C(Nc1cccc(Cl)c1)Nc1ccc(Cl)c(Cl)c1 | 4.82
12 | Cc1cc(C)cc(NC(=O)Nc2cccc(Cl)c2)c1 | 3.04
13 | C[C@@H]1O[C@@H](OC[C@H]2O[C@@H](Oc3c(-c4ccc(O)c(O)c4)oc4cc(O)cc(O)c4c3=O)[C@H](O)[C@@H](O)[C@@H]2O)[C@H](O)[C@H](O)[C@H]1O [RUTIN] | 4.38
14 | O=C(Nc1ccc(Br)cc1)Nc1cccc(Cl)c1 | 5.19
15 | O=C(Nc1cccc(Cl)c1)Nc1ccccc1Br | 5.18
16 | O=C(Nc1cccc(Cl)c1)Nc1cccc(Br)c1 | 5.09
17 | COc1ccc(NC(=O)Nc2cccc(Cl)c2)cc1 | 5.15
18 | COc1cccc(NC(=O)Nc2cccc(Cl)c2)c1 | 5.24
19 | COc1ccc([N+](=O)[O-])cc1NC(=O)Nc1cccc(Cl)c1 | 3.39
20 | COc1ccccc1NC(=O)Nc1cccc(Cl)c1 | 5.15

Results, then the compound that gave them:

Row | pIC50 | SMILES
21 | 3.64 | COc1cccc(NC(=O)Nc2ccccc2)c1
22 | 5.14 | O=C(Nc1ccccc1)Nc1cccc([N+](=O)[O-])c1
23 | 5.05 | Cc1ccc(NC(=O)Nc2ccccc2)cc1C
24 | 3.79 | COc1ccc([N+](=O)[O-])cc1NC(=O)Nc1ccccc1
25 | 3.92 | O=C(Nc1ccccc1)Nc1ccccc1Br
26 | 5.21 | O=C(Nc1ccccc1)Nc1ccc(Br)cc1
27 | 5.37 | O=C(Nc1ccccc1)Nc1cccc(Br)c1
28 | 3.08 | O=C(Nc1ccccc1)Nc1ccc(Cl)c(Cl)c1
29 | 5.08 | COc1ccc(NC(=O)Nc2ccccc2)cc1
